According to ChEMBL document CHEMBL1833790, “N-(2-{3-[3,5-bis(trifluoromethyl)phenyl]ureido}ethyl)-glycyrrhetinamide (6b): a novel anticancer glycyrrhetinic acid derivative that targets the proteasome and displays anti-kinase activity” (J Med Chem, 2011):
Active and inactive are the calls of the source. The rule behind the calls is not given here. Peptide text beside a SMILES is read from it. * marks the point of attachment. Cbz = O=C(OCc1ccccc1)*

Legend:
[1] = Chemical stability of the compound in MEM cell culture medium after 7 days by HPLC analysis; assay type: physicochemical; conditions: read-out: Stability
Outline: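 Compound incubated in MEM culture medium at 37 °C for 7 days, then analysed by HPLC on RX-C8 (5 μm) column with MeOH–water 90:10 (0.1% TFA), diode-array detection. Expressed as % of incubated compound recovered.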

A549 = assay: Growth inhibition in apoptosis-resistant human A549 after 3 days by MTT assay; assay type: functional; conditions: A549, 72 h
Outline: (§1)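 Cells grown in RPMI with 10% heat-inactivated FCS, 4 mM glutamine, gentamicin and penicillin–streptomycin. Drug exposure 3 days, growth read by MTT colorimetric assay. Nine concentrations from 0.01 to 100 μM in semilog steps, six replicates each; IC50 derived per cell line.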

SK-MEL-28 = assay: Growth inhibition in apoptosis-resistant human SK-MEL-28 after 3 days by MTT assay; assay type: functional; conditions: SK-MEL-28, 72 h; outline: as §1
T98G = assay: Growth inhibition in apoptosis-resistant human T98G after 3 days by MTT assay; assay type: functional; conditions: 72 h; outline: as §1
[2] = Growth inhibition in apoptosis-resistant human U373 after 3 days by MTT assay; assay type: functional, U-373MG ATCC; conditions: U373 MG, 72 h; outline: as §1
Hs 683 = assay: Growth inhibition in apoptosis-sensitive human Hs683 after 3 days by MTT assay; assay type: functional; conditions: Hs 683, 72 h; outline: as §1
PC-3 = assay: Growth inhibition in apoptosis-sensitive human PC3 after 3 days by MTT assay; assay type: functional; conditions: PC-3, 72 h; outline: as §1
MCF7 = assay: Growth inhibition in apoptosis-sensitive human MCF7 after 3 days by MTT assay; assay type: functional; conditions: MCF7, 72 h; outline: as §1
B16-F10 = assay: Growth inhibition in mouse B16F10 after 3 days by MTT assay; assay type: functional; conditions: B16-F10, 72 h; outline: as §1
U-373MG ATCC [3] = assay: Inhibition of chymotrypsin-like activity of 20S proteasome in human U373 at 7 uM after 2 days by bioluminescence assay; assay type: cell-based
Outline: (§2)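 U373 GBM cells seeded at 5000 cells/mL and grown 48 h, then treated for two days. Cells washed in PBS and permeabilised with 0.025% digitonin. Proteasome-Glo reagent added with Suc-LLVY-Glo (chymotrypsin-like), Z-LRR-Glo (trypsin-like) or Z-nLPnLD-Glo (caspase-like) substrate. Luminescence read after 10 min in the dark and normalised to a parallel MTT viability assay; triplicates. MG-132 at 0.5 μM used as reference.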

U-373MG ATCC [4] = assay: Inhibition of trypsin-like activity of 20S proteasome in human U373 cells at 7 uM after 2 days by bioluminescence assay; assay type: cell-based; outline: as §2
U-373MG ATCC [5] = assay: Inhibition of caspase-like activity of 20S proteasome in human U373 cells at 7 uM after 2 days by bioluminescence assay; assay type: cell-based; outline: as §2
U-373MG ATCC [6] = assay: Inhibition of chymotrypsin-like activity of 20S proteasome in human U373 cells at 60 uM after 2 days by bioluminescence assay; assay type: cell-based; outline: as §2
U-373MG ATCC [7] = assay: Inhibition of trypsin-like activity of 20S proteasome in human U373 cells at 60 uM after 2 days by bioluminescence assay; assay type: cell-based; outline: as §2
U-373MG ATCC [8] = assay: Inhibition of caspase-like activity of 20S proteasome in human U373 cells at 60 uM after 2 days by bioluminescence assay; assay type: cell-based; outline: as §2
U-373MG ATCC [9] = assay: Inhibition of chymotrypsin-like activity of 20S proteasome in human U373 cells at 0.5 uM after 2 days by bioluminescence assay; assay type: cell-based; outline: as §2
U-373MG ATCC [10] = assay: Inhibition of trypsin-like activity of 20S proteasome in human U373 cells at 0.5 uM after 2 days by bioluminescence assay; assay type: cell-based; outline: as §2
U-373MG ATCC [11] = assay: Inhibition of caspase-like activity of 20S proteasome in human U373 cells at 0.5 uM after 2 days by bioluminescence assay; assay type: cell-based; outline: as §2
[12] = target: T1, Peroxisome proliferator-activated receptor gamma (Homo sapiens) (UniProt P37231); assay: Activation of PPARgamma activity in human U373 cells at 60 uM after 6 hrs by spectrophotometric analysis relative to control; assay type: cell-based; conditions: U-373MG ATCC
T1 sequence (whole entry): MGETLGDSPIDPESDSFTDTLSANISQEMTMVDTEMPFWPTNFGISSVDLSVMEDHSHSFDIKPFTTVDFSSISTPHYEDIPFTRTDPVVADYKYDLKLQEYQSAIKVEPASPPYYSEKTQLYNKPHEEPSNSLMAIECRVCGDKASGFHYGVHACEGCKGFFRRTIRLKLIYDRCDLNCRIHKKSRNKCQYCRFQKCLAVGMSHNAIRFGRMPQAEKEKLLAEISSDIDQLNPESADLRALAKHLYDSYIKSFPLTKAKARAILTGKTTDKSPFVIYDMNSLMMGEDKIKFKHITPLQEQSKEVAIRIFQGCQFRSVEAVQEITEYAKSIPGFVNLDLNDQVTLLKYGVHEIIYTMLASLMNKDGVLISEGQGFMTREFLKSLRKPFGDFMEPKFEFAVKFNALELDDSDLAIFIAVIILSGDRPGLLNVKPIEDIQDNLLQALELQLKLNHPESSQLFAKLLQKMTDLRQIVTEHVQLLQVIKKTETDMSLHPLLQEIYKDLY
Outline: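 U373 glioblastoma cells were exposed for 6 h. Nuclear extracts were prepared by hypotonic buffer, NP-40 lysis and a protease-inhibitor extraction buffer. Extracts were bound overnight at 4 °C in a PPAR-γ transcription-factor plate, then probed with primary antibody and HRP anti-rabbit secondary, 1 h each at room temperature. Developer ran 45 min, read at 450 nm. Triplicates, mean ± SD versus control.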

SMILES	remaining at 168 h [1] [%]	GI50 (A549) [µM]	GI50 (SK-MEL-28) [µM]	GI50 (T98G) [µM]	GI50 [2] [µM]	GI50 (Hs 683) [µM]	GI50 (PC-3) [µM]	GI50 (MCF7) [µM]	GI50 (B16-F10) [µM]	inhibition (U-373MG ATCC [3])	inhibition (U-373MG ATCC [4])	inhibition (U-373MG ATCC [5])	inhibition (U-373MG ATCC [6])	inhibition (U-373MG ATCC [7])	inhibition (U-373MG ATCC [8])	inhibition (U-373MG ATCC [9])	inhibition (U-373MG ATCC [10])	inhibition (U-373MG ATCC [11])	Activity [12]
CC1(C)[C@@H](O)CC[C@]2(C)[C@H]3C(=O)C=C4[C@@H]5C[C@@](C)(C(=O)NCCNC(=O)c6ccc(C(F)(F)F)cc6)CC[C@]5(C)CC[C@@]4(C)[C@]3(C)CC[C@@H]12	95	47	49	62	55	38	53	28	36										
CC1(C)[C@@H](O)CC[C@]2(C)[C@H]3C(=O)C=C4[C@@H]5C[C@@](C)(C(=O)NCCNC(=O)Nc6ccccc6)CC[C@]5(C)CC[C@@]4(C)[C@]3(C)CC[C@@H]12	96	29	49	30	30	28	32	28	31										
CSCCCNC(=S)NCCNC(=O)[C@@]1(C)CC[C@]2(C)CC[C@]3(C)C(=CC(=O)[C@@H]4[C@@]5(C)CC[C@H](O)C(C)(C)[C@@H]5CC[C@]43C)[C@@H]2C1	93	38	33	35	35	36	39	30	33										
CC1(C)[C@@H](O)CC[C@]2(C)[C@H]3C(=O)C=C4[C@@H]5C[C@@](C)(C(=O)NCCc6ccc(F)cc6)CC[C@]5(C)CC[C@@]4(C)[C@]3(C)CC[C@@H]12	95	33	82	46	42	56	33	31	32										
COc1ccc(CCNC(=O)[C@@]2(C)CC[C@]3(C)CC[C@]4(C)C(=CC(=O)[C@@H]5[C@@]6(C)CC[C@H](O)C(C)(C)[C@@H]6CC[C@]54C)[C@@H]3C2)cc1	91	37	> 100	68	49	61	34	36	31										
CC1(C)[C@@H](O)CC[C@]2(C)[C@H]3C(=O)C=C4[C@@H]5C[C@@](C)(C(=O)NCCNC(=O)c6ccc(C#N)cc6)CC[C@]5(C)CC[C@@]4(C)[C@]3(C)CC[C@@H]12	92	68	35	77	76	67	72	27	31										
COc1cccc(C(=O)NCCNC(=O)[C@@]2(C)CC[C@]3(C)CC[C@]4(C)C(=CC(=O)[C@@H]5[C@@]6(C)CC[C@H](O)C(C)(C)[C@@H]6CC[C@]54C)[C@@H]3C2)c1	99	63	42	77	75	58	72	46	31										
CC(C)C[C@@H](C=O)NC(=O)[C@H](CC(C)C)NC(=O)[C@H](CC(C)C)NC(=O)OCc1ccccc1 (Cbz-Leu-Leu-Leu-aldehyde)										Active	Active	Active	Active	Active	Active	Active	Active	Active	
CC1(C)[C@@H](O)CC[C@]2(C)[C@H]3C(=O)C=C4[C@@H]5C[C@@](C)(C(=O)NCCNC(=O)c6ccc(F)cc6)CC[C@]5(C)CC[C@@]4(C)[C@]3(C)CC[C@@H]12	98	28	37	35	29	31	30	25	28										
CSc1ccc(C(=O)NCCNC(=O)[C@@]2(C)CC[C@]3(C)CC[C@]4(C)C(=CC(=O)[C@@H]5[C@@]6(C)CC[C@H](O)C(C)(C)[C@@H]6CC[C@]54C)[C@@H]3C2)cc1	99	37	38	54	37	36	47	30	31										
CC1(C)[C@@H](O)CC[C@]2(C)[C@H]3C(=O)C=C4[C@@H]5C[C@@](C)(C(=O)NCCN)CC[C@]5(C)CC[C@@]4(C)[C@]3(C)CC[C@@H]12	90	31	> 100	> 100	32	58	31	59	30	Active	Active	Active	Active	Active	Active	Active	Active	Active	Active
CCOC(=O)CCNC(=O)NCCNC(=O)[C@@]1(C)CC[C@]2(C)CC[C@]3(C)C(=CC(=O)[C@@H]4[C@@]5(C)CC[C@H](O)C(C)(C)[C@@H]5CC[C@]43C)[C@@H]2C1	99	29	65	71	42	42	46	42	41										
CC(C)(C)OC(=O)NCCNC(=O)[C@@]1(C)CC[C@]2(C)CC[C@]3(C)C(=CC(=O)[C@@H]4[C@@]5(C)CC[C@H](O)C(C)(C)[C@@H]5CC[C@]43C)[C@@H]2C1	93	43	60	73	57	63	41	37	48										
